Measurements: ChEMBL document CHEMBL2062397, “N-heterocyclic dicarboxylic acids: broad-spectrum inhibitors of metallo-β-lactamases with co-antibacterial effect against antibiotic-resistant bacteria” (Bioorg Med Chem Lett, 2012)
Active and inactive are the calls of the source. The calls are words filed in the database; no cut-off is given here.

Columns and labels:
Staphylococcus aureus [1] = assay: Inhibition of metallo-beta-lactamase in methicillin-resistant Staphylococcus aureus isolate 1 assessed as reduction in cefazolin MIC after 24 hrs by macrobroth dilution assay
In short: (§1)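 Macrobroth twofold dilution in Mueller–Hinton (MH) medium. Each tube held inhibitor stock plus antibiotic from a 1280 µg/ml stock, serially twofold diluted. Final inoculum was 5 × 10⁵ CFU/ml. MIC was read after 24 h at 37 °C, with inhibitor present or absent, in duplicate.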

[2] = tested on: Escherichia coli BL21(DE3); assay: Inhibition of CcrA in Escherichia coli BL21(DE3) assessed as reduction in cefazolin MIC for after 24 hrs by macrobroth dilution assay; set-up: scale not given: the % may be the effect or the level left
In short: (§2)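 Macrobroth twofold antibiotic dilutions in Mueller–Hinton medium, tubes with or without inhibitor. Strains were E. coli BL21(DE3) carrying pMSZ02-CcrA, pET-26b-ImiS or pET26b-L1, and K. pneumoniae ATCC 700603. Incubated 37 °C for 24 h; MIC read. Duplicate.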

[3] = Inhibition of L1 using cezafolin as substrate up to 50 uM incubated for 30 mins prior to substrate addition
Staphylococcus aureus [4] = assay: Inhibition of metallo-beta-lactamase in methicillin-resistant Staphylococcus aureus isolate 1 assessed as reduction in vancomycin MIC after 24 hrs by macrobroth dilution assay; in short: as §1
[5] = tested on: Escherichia coli BL21(DE3); assay: Inhibition of Imis in Escherichia coli BL21(DE3) assessed as reduction in cefazolin MIC after 24 hrs by macrobroth dilution assay; set-up: scale not given: the % may be the effect or the level left; conditions: in the assay text read “imipenem” for “cefazolin”; in short: as §2
Klebsiella pneumoniae = assay: Inhibition of metallo-beta-lactamase in Klebsiella pneumoniae ATCC 700603 assessed as reduction in cefazolin MIC after 24 hrs by macrobroth dilution assay; in short: as §2
[6] = Noncompetitive inhibition of ImiS using imipenem as substrate incubated for 30 mins prior to substrate addition by Lineweaver-burk plot analysis
[7] = Noncompetitive inhibition of CcrA using cezafolin as substrate incubated for 30 mins prior to substrate addition by Lineweaver-burk plot analysis
In short: (§3)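 Purified CcrA (Bacteroides fragilis) or L1 (S. maltophilia), over-expressed. Cefazolin substrate at several concentrations, inhibitor concentration varied from 0. Enzyme and inhibitor preincubated 30 min. Run in 50 mM Tris pH 7.0 at 25 °C with UV–Vis spectrophotometric read-out. Inhibition mode from Lineweaver–Burk plots; Ki determined.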

[8] = tested on: Escherichia coli BL21(DE3); assay: Inhibition of L1 in Escherichia coli BL21(DE3) assessed as reduction in cefazolin MIC after 24 hrs by macrobroth dilution assay; in short: as §2
Staphylococcus aureus [9] = assay: Inhibition of metallo-beta-lactamase in methicillin-resistant Staphylococcus aureus isolate 2 assessed as reduction in vancomycin MIC after 24 hrs by macrobroth dilution assay; in short: as §1
Staphylococcus aureus [10] = assay: Inhibition of metallo-beta-lactamase in methicillin-resistant Staphylococcus aureus isolate 2 assessed as reduction in cefazolin MIC after 24 hrs by macrobroth dilution assay; in short: as §1
[11] = Inhibition of ImiS using imipenem as substrate up to 50 uM incubated for 30 mins prior to substrate addition
[12] = Inhibition of CcrA using cezafolin as substrate up to 50 uM incubated for 30 mins prior to substrate addition
[13] = Competitive inhibition of L1 using cezafolin as substrate incubated for 30 mins prior to substrate addition by Lineweaver-burk plot analysis; in short: as §3
[14] = Competitive inhibition of CcrA using cezafolin as substrate incubated for 30 mins prior to substrate addition by Lineweaver-burk plot analysis; in short: as §3
[15] = Competitive inhibition of ImiS using imipenem as substrate incubated for 30 mins prior to substrate addition by Lineweaver-burk plot analysis

| SMILES | Activity (Staphylococcus aureus [1]) | Activity [2] | inhibition [3] | Activity (Staphylococcus aureus [4]) | Activity [5] | Activity (Klebsiella pneumoniae) | Ki [6] [nM] | Ki [7] [nM] | Activity [8] | Activity (Staphylococcus aureus [9]) | Activity (Staphylococcus aureus [10]) | inhibition [11] | inhibition [12] | Ki [13] [nM] | Ki [14] [nM] | Ki [15] [nM] |
| --- | --- | --- | --- | --- | --- | --- | --- | --- | --- | --- | --- | --- | --- | --- | --- | --- |
| Sc1nnc(-c2ccccn2)s1 | inactive | 50% | inactive | inactive | 50% | inactive | 3500 | 5400 | inactive | inactive | inactive | – | – | – | – | – |
| Sc1nnc(-c2ccncc2)[nH]1 | inactive | inactive | inactive | inactive | inactive | inactive | – | – | inactive | inactive | inactive | inactive | inactive | – | – | – |
| O=C(O)C1COC(C(=O)O)N1 (configuration not stated) | inactive | Active | – | inactive | inactive | Active | – | – | Active | inactive | inactive | inactive | – | 1900 | 1100 | – |
| O=C(O)C1CCC(C(=O)O)N1 (configuration not stated) | inactive | Active | – | inactive | inactive | Active | – | – | Active | inactive | inactive | inactive | – | 690 | 730 | – |
| O=C(O)C1CSC(C(=O)O)N1 (configuration not stated) [TIDIACIC] | inactive | Active | – | inactive | Active | Active | – | – | Active | inactive | inactive | – | – | 1800 | 640 | 7100 |
| S=c1[nH]nc(-c2ccncc2)s1 | inactive | 50% | inactive | inactive | 50% | inactive | 6800 | 5900 | inactive | inactive | inactive | – | – | – | – | – |
| Sc1nnc(-c2ccccn2)[nH]1 | inactive | inactive | inactive | inactive | inactive | inactive | – | – | inactive | inactive | inactive | inactive | inactive | – | – | – |
